The results in this text go back to ChEMBL document CHEMBL2331458, “Examination of the mode of action of the almiramide family of natural products against the kinetoplastid parasite Trypanosoma brucei” (J Nat Prod, 2013).

Data set [1] is described as follows: Drug uptake in 120 hrs post fertilized zebrafish embryo intestinal tract at 1 to 270 uM after 3 hrs by confocal microscopic analysis. It is filed as ADME, Danio rerio. Conditions: in vivo. The gist of the method:
(§1)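 Zebrafish embryos at 48 and 120 h post fertilization were incubated with fluorescent probe or fluorophore control in methylene blue-free egg water at 270, 90, 30 and 0 µM, three embryos per treatment. Localization was imaged by confocal microscopy after 3 h.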

Data set [2] in a line: Drug uptake in neomycin-untreated zebrafish embryo neuromast at 250 uM after 3 hrs by confocal microscopic analysis. It is filed as ADME, tissue-based, Danio rerio. To be noted: in vivo. The gist of the method:
(§2)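 Zebrafish embryos were pretreated 1 h with neomycin 500 µM or with medium only. Both groups were then exposed to fluorescent probe (250 µM), fluorophore control (250 µM) or no compound for 3 h, and localization was imaged by confocal microscopy.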

Data set [3] is filed under the species Danio rerio. As to the kind of experiment: Drug uptake in 48 hrs post fertilized zebrafish embryo lateral line at 1 to 270 uM after 3 hrs by confocal microscopic analysis. It is filed as ADME, organism-based. Conditions: in vivo. The gist of the method: as §1
For data set [4], the system named is Trypanosoma brucei brucei. As to the kind of experiment: Antiparasitic activity against Trypanosoma brucei brucei 427-221 assessed as growth inhibition up to 50 uM after 48 hrs by cellTiter-Glo assay. It is filed as functional, organism-based. Summed up: (§3)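 T. b. brucei 427-221 was grown at 37 °C and 5% CO2 in HMI-9 with 10% FBS, 10% Serum Plus and penicillin/streptomycin, then seeded at 2×10^4/mL. Compounds were serially diluted in DMSO (1% final) and exposed for 48 h. Viability was read by CellTiter-Glo ATP luminescence. Percent inhibition was normalized to thimerosal (2 µM final) and DMSO controls, and IC50 was derived by curve fitting.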

The test system of the next data set is Leishmania donovani. As to the kind of experiment: Antiparasitic activity against Leishmania donovani assessed as growth inhibition. It is filed as functional, organism-based.
Data set [5] deals with Trypanosoma brucei brucei. As to the kind of experiment: Antiparasitic activity against Trypanosoma brucei brucei 427-221 assessed as growth inhibition after 48 hrs by cellTiter-Glo assay. It is filed as functional, organism-based. Conditions: 427-221, 48 h. The gist of the method: as §3
A short description of data set [6]: Selectivity index, ratio of LD50 for african green monkey Vero cells to IC50 for Trypanosoma brucei brucei 427-221. It is filed as toxicity, cell-based. To be noted: read-out: Ratio LD50/IC50.
The nature of data set [7]: Cytotoxicity against african green monkey Vero cells. It is filed as cell-based. To be noted: chlorocebus sabaeus, read-out: LD50 (the source's name).
Data set [8] can be described thus: Toxicity in 48 hrs post fertilized zebrafish embryo assessed as survival after 24 hrs by inverted microscopic analysis. Conditions: in vivo, read-out: MTD. It is filed as organism-based, Danio rerio.
The species named for data set [9] is Danio rerio. As to the kind of experiment: Drug uptake in 120 hrs post fertilized zebrafish embryo lateral line at 250 to 500 uM after 3 hrs by confocal microscopic analysis. It is filed as ADME, organism-based. To be noted: in vivo.
Data set [10] can be described thus: Drug uptake in neomycin-treated zebrafish embryo neuromast at 250 uM after 3 hrs by confocal microscopic analysis. It is filed as ADME, tissue-based, Danio rerio. To be noted: in vivo. The gist of the method: as §2
Data set [11] is described as follows: Drug uptake in Trypanosoma brucei brucei 427-221 nucleus at 5 uM after 1 hr by DAPI staining method. It is filed as ADME. Summed up:
(§4)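 Procyclic trypanosomes spread on glass, dried, fixed in 70% EtOH, then permeabilized in PBS/0.2% Triton for 20 min and blocked in PBS/0.5% gelatin. Anti-aldolase (1:500, 1 h) marked glycosomes. Cells were then stained 1 h with probe (5 or 50 µM) plus Alexa 594 anti-rabbit and 100 ng/mL DAPI. Imaged by epifluorescence at 100× oil.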

The nature of data set [12]: Drug uptake in Trypanosoma brucei brucei 427-221 cytosol at 5 uM after 1 hr by DAPI staining method. It is filed as ADME. Summed up:
as §4

The subject of data set [13] is Trypanosoma brucei brucei. As to the kind of experiment: Binding affinity to Trypanosoma brucei brucei 427-221 GIM5 at 50 uM by […] staining method. Summed up: as §4
Data set [14] relates to Trypanosoma brucei brucei. As to the kind of experiment: Binding affinity to Trypanosoma brucei brucei 427-221 kinetoplast DNA at 5 uM after 1 hr by DAPI staining method. The gist of the method: as §4
For data set [15], the system named is Trypanosoma brucei brucei. As to the kind of experiment: Antiparasitic activity against Trypanosoma brucei brucei 427-221 assessed as growth inhibition up to 3.1 uM after 48 hrs by cellTiter-Glo assay. It is filed as functional, organism-based. Summed up:
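T. b. brucei 427-221 bloodstream forms, grown in HMI-9 with 10% FBS and 10% Serum Plus at 37 °C, 5% CO2. Seeded at 2×10^4/mL with DMSO-serially diluted compound (1% DMSO final) for 48 h. Thimerosal 2 µM final served as positive control. Viability read by CellTiter-Glo ATP luminescence; % inhibition normalized to controls, IC50 by curve fit.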

Data set [16] deals with Trypanosoma brucei brucei. As to the kind of experiment: Binding affinity to Trypanosoma brucei brucei 427-221 PEX11 at 50 uM by […] staining method. Summed up:
as §4

A further data set concerns Trypanosoma brucei. As to the kind of experiment: Antiparasitic activity against Trypanosoma brucei assessed as growth inhibition. It is filed as functional, organism-based. Summed up: as §3

Calls of active or inactive are those of the source. The rule behind the calls is not given here. Starred links: 1 amine or outer side, 2 acyl side, 3 side chain; linkers in the order of their positions; H or OH if unused. Non-standard residues stand in square brackets, D forms with d. Residues, ends and D or L forms follow the SMILES beside them. *: point of attachment. NH(CH2CH2O)2CH2CH2NHBiotin = O=C(CCCC[C@@H]1SC[C@@H]2NC(=O)N[C@@H]21)NCCOCCOCCN*; BODIPY(FL) = CC1=CC(C)=[N+]2C1=Cc1ccc(CCC(=O)*)n1[B-]2(F)F; Octanoyl(2R-Me,7,8-dehydro) = C=CCCCC[C@@H](C)C(=O)*; Oct7ynoyl(2R-Me) = C#CCCCC[C@@H](C)C(=O)*; X2 = CN(C)c1ccc2c(CC(=O)*)cc(=O)oc2c1; NMeAEEA = CN(CCOCCOCC(=O)[*:2])[*:1]; Ethylenediamine = C(CN[*:2])N[*:1]; NMeF = CN[C@@H](Cc1ccccc1)C(=O)O; X1 = CN(CCCCCCCCC(=O)[*:2])[*:1]; Oct(7)enoyl = C=CCCCCCC(=O)*; Oct(7)ynoyl = C#CCCCCCC(=O)*; NMeV = CN[C@H](C(=O)O)C(C)C; NMeA = CN[C@@H](C)C(=O)O; X3 = C=CCCCCC(=O)*

With `CN(C)c1ccc2c(CC(=O)NCCNC(=O)CCc3ccccc3)cc(=O)oc2c1`, the Drug uptake result is “Active” in data set [1], “Not Active” in [2] and “Active” in the data set listed under Danio rerio [3].
Regarding `Cc1cc(C)n2c1C=C1C=CC(CCC(=O)NCCNC(=O)CCc3ccccc3)=[N+]1[B-]2(F)F`, the outcome in data set [4] was inactive.
Take `C=CCCCCC(=O)N(C)[C@H](C(=O)N(C)[C@H](C(=O)N(C)[C@H](C(=O)N(C)[C@@H](C)C(=O)N(C)[C@@H](Cc1ccccc1)C(=O)N(C)C)C(C)C)C(C)C)C(C)C` (X3-[NMeV][NMeV][NMeV][NMeA][NMeF]-NMe2): the IC50 is 6.7 µM in the data set on Leishmania donovani and 600 nM in data set [5]. Besides, the selectivity ratio in data set [6] came to 160. In data set [7], the CC50 is 93.1 µM.
The corresponding values for `C=CCCCCCC(=O)N(C)[C@H](C(=O)N(C)[C@H](C(=O)N(C)[C@H](C(=O)N(C)[C@@H](C)C(=O)N(C)[C@@H](Cc1ccccc1)C(=O)N(C)C)C(C)C)C(C)C)C(C)C` ({Oct(7)enoyl}-[NMeV][NMeV][NMeV][NMeA][NMeF]-NMe2) are 2.7 µM, 600 nM, 40 and 23.8 µM.
With `C=CCCCCCC(=O)N(C)[C@H](C(=O)N(C)[C@H](C(=O)N(C)[C@H](C(=O)N(C)[C@@H](C)C(=O)N(C)[C@@H](Cc1ccccc1)C(=O)OC)C(C)C)C(C)C)C(C)C` ({Oct(7)enoyl}-[NMeV][NMeV][NMeV][NMeA][NMeF]-OMe), the MNTC at 24 h in data set [8] was found to be 168 µM. In addition, the IC50 in data set [5] came out at 400 nM. In addition, in data set [6], the selectivity ratio came out at 47. For the same compound, the CC50 in data set [7] is 18.8 µM.
For the compound `C=CCCCCCC(=O)N(C)[C@H](C(=O)N(C)[C@H](C(=O)N(C)[C@H](C(=O)N(C)[C@@H](C)C(=O)N(C)[C@@H](Cc1ccccc1)C(=O)NCCOCCOCCNC(=O)CCCC[C@@H]1SC[C@@H]2NC(=O)N[C@@H]21)C(C)C)C(C)C)C(C)C` ({Oct(7)enoyl}-[NMeV][NMeV][NMeV][NMeA][NMeF]-{NH(CH2CH2O)2CH2CH2NHBiotin}), in the data set with Leishmania donovani, the 50% inhibitory concentration (IC50) came out at 9.9 µM.
On to `C=CCCCCCC(=O)N(C)[C@H](C(=O)N(C)[C@H](C(=O)N(C)[C@H](C(=O)N(C)[C@@H](C)C(=O)N(C)[C@@H](Cc1ccccc1)C(=O)N(C)CCOCCOCC(=O)NCCNC(=O)Cc1cc(=O)oc2cc(N(C)C)ccc12)C(C)C)C(C)C)C(C)C` ({Oct(7)enoyl}-[NMeV][NMeV][NMeV][NMeA][NMeF][NMeAEEA]-{Ethylenediamine-X2}), for which the Drug uptake entry in the data set listed under Danio rerio [9] is listed as “Active”; in data set [1] it was “Active”; in [2] it was “Active”; in [10], “Not Active”; in the data set listed under Danio rerio [3], “Active”.
In the case of `C=CCCCCCC(=O)N(C)[C@H](C(=O)N(C)[C@H](C(=O)N(C)[C@H](C(=O)N(C)[C@@H](C)C(=O)N(C)[C@@H](Cc1ccccc1)C(=O)N(C)CCCCCCCCC(=O)NCCNC(=O)CCC1=[N+]2C(=Cc3c(C)cc(C)n3[B-]2(F)F)C=C1)C(C)C)C(C)C)C(C)C` ({Oct(7)enoyl}-[NMeV][NMeV][NMeV][NMeA][NMeF][X1]-{Ethylenediamine-BODIPY(FL)}), the values for the Drug uptake result in data set [11], in data set [12] and in data set [1] were “Not Active”, “Active” and “Not Active”, respectively. For the same compound, the result in data set [13], in [15] and in data set [16] was Active. For the same compound, in [14], the outcome was inactive.
As to `C#CCCCCCC(=O)N(C)[C@H](C(=O)N(C)[C@H](C(=O)N(C)[C@H](C(=O)N(C)[C@@H](C)C(=O)N(C)[C@@H](Cc1ccccc1)C(=O)OC)C(C)C)C(C)C)C(C)C` ({Oct(7)ynoyl}-[NMeV][NMeV][NMeV][NMeA][NMeF]-OMe), the IC50 in [5] was 600 nM. The selectivity ratio in data set [6] was 45. Moreover, the CC50 in data set [7] was determined as 27 µM.
In the case of `C#CCCCC[C@@H](C)C(=O)N(C)[C@H](C(=O)N(C)[C@H](C(=O)N[C@H](C(=O)N(C)[C@@H](C)C(=O)N(C)[C@@H](Cc1ccccc1)C(N)=O)C(C)C)C(C)C)C(C)C` [ALMIRAMIDE B] ({Oct7ynoyl(2R-Me)}-[NMeV][NMeV]V[NMeA][NMeF]-NH2), the IC50 in [5] is 6000 nM. The selectivity ratio in [6] was determined as 8.7. Further, the CC50 in data set [7] is 52.3 µM.
For the compound `C=CCCCC[C@@H](C)C(=O)N(C)[C@H](C(=O)N(C)[C@H](C(=O)N[C@H](C(=O)N(C)[C@@H](C)C(=O)N(C)[C@@H](Cc1ccccc1)C(N)=O)C(C)C)C(C)C)C(C)C` [ALMIRAMIDE C] ({Octanoyl(2R-Me,7,8-dehydro)}-[NMeV][NMeV]V[NMeA][NMeF]-NH2), the IC50 in data set [5] worked out at 3000 nM. For the same compound, the selectivity ratio in [6] came to 11. For the same compound, the CC50 in data set [7] came to 33.1 µM.
Consider `NCCCC(N)(C(=O)O)C(F)F` (configuration not stated) [EFLORNITHINE], for which, in the data set on Trypanosoma brucei, the IC50 is 59000 nM.
Still for that read-out and setting: the same measure for `Nc1nc(N)nc(Nc2ccc([As]3SCC(CO)S3)cc2)n1` (configuration not stated) [MELARSOPROL]: 10 nM; for `N=C(N)c1ccc(OCCCCCOc2ccc(C(=N)N)cc2)cc1` [PENTAMIDINE]: 30 nM; for `Cc1ccc(C(=O)Nc2ccc(S(=O)(=O)O)c3cc(S(=O)(=O)O)cc(S(=O)(=O)O)c23)cc1NC(=O)c1cccc(NC(=O)Nc2cccc(C(=O)Nc3cc(C(=O)Nc4ccc(S(=O)(=O)O)c5cc(S(=O)(=O)O)cc(S(=O)(=O)O)c45)ccc3C)c2)c1` [SURAMIN]: 1400 nM.
